The entries come from a sample that favours hits as a whole.
PolyA inh – polyadenylation inhibitors in yeast reporter cells, primary screen, luminescence, S. cerevisiae; activity score, % at 12 µM; hit rate 0.02% among 300,000; S. cerevisiae SKY197-pL101 polyadenylation reporter, beta-gal luminescence; efflux-impaired pdr1/pdr3 knockout yeast; score 100 = 6 SD above DMSO; AID 1875, 2009;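 active = lowest replicate activity score at least 50, where 100 means six control SD above control mean; inconclusive = lowest score under 50 but half or more replicates reach 50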;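 note: yeast exposed to compound for 9 h at 30 °C; higher score means more reporter readthrough which indicates perturbed polyadenylation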
T cruzi inh – inhibitors of intracellular T. cruzi growth, primary screen, luminescence, NIH3T3 host cells; AID 1885, 2009; T. cruzi beta-gal in NIH3T3, 90 h; inhibition, % (no concentration beside the values); hit rate 1.4% among 300,000;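 active = mean inhibition across valid replicates above about 55%, limit read from the data; inconclusive = mean below that limit but half or more replicates reach it; inactive = mean below it, under half of replicates reach it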;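 note: signal also drops with host cell toxicity which is not excluded here; 0% = plate median of DMSO wells and 100% = zero luminescence signal; higher percent means less beta-gal luminescence so fewer parasites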
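System: Mouse NIH/3T3 fibroblasts infected with β-gal-expressing T. cruzi Tulahuen C4 | Quantity: NIH/3T3 cells, 5,000 per well | Reagent: 5000 reporter trypomastigotes per well | Dosing: Compound pinned at 50 nL/well, DMSO | Schedule: 3 h host attachment, then at least 90 h co-culture | Detection: GalScreen luminescence, 60 min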
Lmaj promast – Leishmania major promastigote growth inhibition, primary screen. Leishmania major promastigotes, resazurin fluorescence viability. inhibition, % at 10 µM. hit rate 9% among 200,000. AID 1063, 2008; in the data active = inhibition above about 50%;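 note: promastigotes grown with compound for 44 hours at 28 °C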
Calb FLC – C. albicans growth inhibition with fluconazole, primary screen, CaCi-2 strain, Alamar Blue fluorescence; C. albicans CaCi-2 (fluconazole-resistant clinical isolate) + fluconazole, 48 h; growth inhibition, % (no concentration beside the values); hit rate 0.57% among 300,000; AID 1979, 2009;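 active = growth inhibition above about 58% in most replicates, limit read from the data, passing the limit was not always enough; inconclusive = exactly half the replicates above a set limit; inactive = most replicates below a set limit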;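 note: all wells also contain fluconazole at 8 µg/ml as a sub-toxic cotreatment; 0% = median of DMSO wells and 100% = median of geldanamycin control wells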
NALP1 yeast inh – NALP1 inflammasome inhibitors in reconstituted yeast, colorimetric, S. cerevisiae, triplicate retest; inhibition, % at 10 µM; hit rate 0.61% among 280,000; AID 2071, 2009; S. cerevisiae NALP1/ASC/caspase-1 growth, X-gal OD620, 72 h; in the data active = inhibition mostly above about 24%, no sharp cut-off; inactive = mostly below about 32%
NLRP3 yeast inh – NALP3 inflammasome inhibitors in reconstituted yeast, primary screen, luminescence, uHTS; inhibition, % at 10 µM; hit rate 0.39% among 330,000; AID 2825, 2010; Yeast reconstituted NLRP3/ASC/caspase-1, beta-gal luminescence, 24 h;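 active = inhibition of 50% or more; inactive = inhibition below 50%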;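 note: plate controls were induced DMSO wells for no effect and uninduced yeast grown without galactose for full effect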
* = called active by the depositor; u = inconclusive; x = not tested or not shown.

SMILES | PolyA inh | T cruzi inh | Lmaj promast | Calb FLC | NALP1 yeast inh | NLRP3 yeast inh
CCN1CCN(c2cc(N3CCCC3)c(F)cc2[N+](=O)[O-])CC1 | -7 | 14 | 71* | 1 | 7 | 25
Cc1cccc(CN2CCCC(C(=O)c3ccc(C(F)(F)F)cc3)C2)n1 (stereo unspecified) | -23 | 35 | 79* | u | 5 | 17
COCCOC(=O)c1c(C)oc2ccc(OC(=O)N(C)C)cc12 | -3 | -2 | 1 | -3 | 19 | 9
COc1ccc(CN2CCN(c3ccccc3)CC2)c(C)c1C | 12 | -2 | 8 | -1 | 3 | -7
CC(C)CC(=O)Nc1ccc(S(=O)(=O)N2CC3CC(C2)c2cccc(=O)n2C3)cc1 (stereo unspecified) | -15 | -4 | x | 5 | x | 4
CCC(C)NC(=O)c1c(N)n(CC2CCCO2)c2nc3ccccc3nc12 (stereo unspecified) | 17 | 19 | 67* | 0 | 12 | 23
COC(=O)N(C)c1ccc(C(O)(C(=O)OC)C(F)(F)F)cc1 (stereo unspecified) | -6 | -9 | 87* | -9 | 21 | 4
CCC(C)NC(=O)c1c(N)n(Cc2ccc3c(c2)OCO3)c2nc3ccccc3nc12 (stereo unspecified) | -7 | 35 | 65* | -1 | 31 | 9
O=C(N/N=C1/CN2CCC1CC2)c1cc2ccccc2cc1O | -29 | -20 | 92* | 32 | 12 | 6
O=C(c1ccc(C(F)(F)F)cc1)C1CCCN(C2CCSCC2)C1 (stereo unspecified) | -46 | 4 | 92* | -10 | 10 | 26
FC(F)(F)c1ccccc1CN1CCN(Cc2ccccc2)CC1 | 13 | -10 | 7 | -14 | 19 | 10
CCCCn1c(O)c(C(C)=NCCCN(CC)CC)c(=O)[nH]c1=O | 24 | 58* | 8 | -11 | 7 | -17
CC(=NCc1ccco1)c1c(O)n(C)c(=O)n(C)c1=O | 7 | -10 | 0 | -3 | 42* | 9
CCC(C)NC(=O)c1c(N)n(CCCOC)c2nc3ccccc3nc12 (stereo unspecified) | 9 | -7 | 14 | 9 | -8 | 11
Cc1cc(C=C2C(=O)NC(=O)NC2=O)c(C)n1-c1ccc2c(c1)OCO2 | 1 | -14 | -3 | -2 | 34 | -12
CCCCCC[N+](=O)[O-] | x | x | x | x | x | 9
Cc1cccc(OCC(=O)N2CCN(Cc3ccc4c(c3)OCO4)CC2)c1 | -38 | -2 | 83* | 5 | 11 | 22
CN1CCN(c2cc(N3CCCC3)c([N+](=O)[O-])cc2F)CC1 | -27 | 33 | 99* | 0 | 24 | 22
COC(=O)C1=C(c2ccccc2OCc2ccccc2)C[C@@H]2CC[C@H]1N2C(=O)NCCN1CCOCC1 | x | x | x | x | x | 20
Cc1ccc(OCC(=O)N2CCN(Cc3ccc4c(c3)OCO4)CC2)cc1C | -9 | 13 | 89* | -6 | 5 | 18
CCc1c(C)nc(N)nc1N1N=C1SC(C(C)=O)C(C)=O | 20 | -6 | 3 | -1 | 26 | 12
CCOP(=O)(OCC)c1cccc(O)c1 | 15 | -12 | -4 | -6 | -5 | -1
NCC(O)c1cc(O)c(O)cc1F (stereo unspecified) | x | x | x | x | x | 15
CN1CCCC(C(=O)c2ccc(-c3ccccc3)cc2)C1 (stereo unspecified) | 1 | 14 | x | -1 | 15 | 7
COc1ccc(CCNC2CCCCC2)cc1 | 20 | -6 | 20 | -18 | 13 | 5
COc1ccc(CN2CCN(C(=O)COc3cccc(C)c3)CC2)c(OC)c1 | 18 | -6 | 62* | 12 | 34 | x
CCC(C)C12CN3CCN(CC(C)(C3)C1O)C2 (stereo unspecified) | -19 | -4 | -2 | 4 | 27 | 6
CCCC(CCC)C(=O)OC[N+](C)(C)CCOC(=O)C(O)(c1ccccc1)C1CCCC1 (stereo unspecified) | -1 | 55* | -2 | 48 | 28* | 7
O=C1CC(=O)N(c2cccc(F)c2)C(=O)N1 | 0 | 0 | x | 27 | 2 | 10
